# Calpain2 inh: blocks pig calpain II enzyme activity; purified calpain II, fluorogenic peptide substrate, 30 min; inhibition, % at 16 µM; 220,000 compounds, 0.37% hits; AID 1236;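 active = inhibition above about 50%, limit read from the data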
# MDM2 E3 inh: inhibitors of human Mdm2 E3 ubiquitin ligase | Q00987 | cell-based MDM2 ubiquitination luciferase reporter, 2 h; 0 = plate control, 100 = twice control, blank-subtracted | signal enhancement, % at 5 µM | 210,000 compounds, 0.11% hits | AID 1230;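 active = signal enhancement of 30% or more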;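 also: luminescence tracks abundance of the self-degrading MDM2-luciferase fusion protein; higher signal means inhibition of MDM2 E3 ligase activity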
# Target sequence (Q00987 whole entry, looked up, the tested form may be a part): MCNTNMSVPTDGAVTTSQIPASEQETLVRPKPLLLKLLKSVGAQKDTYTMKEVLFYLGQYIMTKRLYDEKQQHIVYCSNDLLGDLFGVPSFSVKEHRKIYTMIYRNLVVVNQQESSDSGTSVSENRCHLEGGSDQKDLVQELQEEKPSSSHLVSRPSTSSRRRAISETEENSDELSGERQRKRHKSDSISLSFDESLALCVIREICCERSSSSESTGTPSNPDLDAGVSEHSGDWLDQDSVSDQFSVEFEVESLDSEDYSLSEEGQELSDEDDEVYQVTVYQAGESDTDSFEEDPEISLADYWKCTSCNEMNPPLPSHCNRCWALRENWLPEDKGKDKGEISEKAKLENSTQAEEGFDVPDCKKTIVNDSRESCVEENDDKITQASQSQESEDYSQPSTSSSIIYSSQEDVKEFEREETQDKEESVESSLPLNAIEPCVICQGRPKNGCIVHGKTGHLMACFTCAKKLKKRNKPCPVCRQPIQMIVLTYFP
#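 Buffer or medium: Cells held in DMEM | Assay system: Stable mammalian line carrying autodegrading MDM2–luciferase fusion reporter | Quantity: 2000 cells/well | Times: 4 h settle plus 2 h compound, 37 °C | Doses: One concentration, 5 µM, with 0.2% DMSO | Technique: Luminescence with SteadyLite reagent, 15 min at room temperature | Benchmarks: Plate controls and plate blanks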
# PKD1 inh: inhibitors of human PKD1 kinase; Q15139; PKD1 kinase fluorescence polarization assay; inhibition, % (test concentration not listed); 200,000 compounds, 0.056% hits; AID 797; in the data active = inhibition above about 50%
# ROMK primary: modulators of human ROMK potassium channel; P48048; B-score at 10 µM; AID 1918; 130,000 compounds, 2% hits; Tet-inducible ROMK, thallium flux fluorescence; actives lie on both sides;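 active = signal ratio slope over the read window, or its plate-corrected B-score, at least 3 SD from the plate mean, either direction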;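 also: B-score of the F/F0 ratio slope over 7 to 12 s after thallium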
# Arbovirus inh: arbovirus infection inhibition. inhibition, % at 10 µM. arbovirus infection cell-based antiviral screen. 200,000 compounds, 0.37% hits. AID 1251; in the data active = inhibition above about 30%
# Cl transport mod: KCC2 (human) Cl- transport modulation; 190,000 compounds, 2.2% hits; B-score of Tl+ flux slope (higher = more flux/activation; lower = inhibition) at 10 µM; Q9H2X9; KCC2 cells, thallium flux FluoZin-2 fluorescence; AID 1456;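 active = thallium flux slope and its plate-corrected score both differing from the plate sample mean at a set confidence after two filtering rounds, in either direction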;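 also: slope of fluorescence scaled to starting intensity during 10 to 20 s after thallium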
# KCC2 sec1: confirmation of human KCC2 transport modulators | shares compounds with Cl transport mod | HEK293-KCC2, thallium flux, FluoZin2 fluorescence; active compounds read high | normalised thallium flux (F/F0 slope) at 10 µM | 3,700 compounds, 15% hits;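 active = thallium flux slope above the same plate's solvent-only control mean plus 3 SD; inconclusive = the two replicate wells disagree; inactive = no significant difference from solvent-only control wells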
# KCC2 bumet counter: thallium flux despite bumetanide block in KCC2 cells, secondary assay 3; HEK293-KCC2 + bumetanide/ouabain, thallium flux FluoZin2; active compounds read high; shares compounds with Cl transport mod; 3,700 compounds, 49% hits; normalized thallium flux at 10 µM;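 active = thallium entry rate above the same plate's blocked-transporter control wells by more than 3 SD; inconclusive = the two repeat wells disagree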;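 also: raw slope of fluorescence over initial fluorescence between 10 and 20 s after thallium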
# KCC2 secondary2: confirmation of human KCC2 transport modulators; shares compounds with Cl transport mod; 3,700 compounds, 23% hits; HEK293-KCC2, thallium flux FluoZin2 fluorescence; actives lie on both sides; F/F0 rise rate, 10–20 s post-thallium; normalized thallium flux at 10 µM;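 active = thallium flux slope more than 3 SD above or below the plate's solvent-only control mean, mostly below; inconclusive = the two repeat wells disagreed; inactive = no significant shift from solvent-only controls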;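 also: raw slope with 0.1% DMSO as baseline and bumetanide as block control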
# HEK counter1: acts in parental HEK cells, KCC2 counter-screen. HEK293 parental cells, thallium flux FluoZin2, ouabain; baseline-ratio fluorescence slope, 10–20 s after thallium. thallium flux rate (normalised fluorescence) at 10 µM. 3,700 compounds, 46% hits. shares compounds with Cl transport mod. AID 1716;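 active = thallium flux rate significantly above the same plate's solvent-only control wells, beyond their mean plus 3 SD; inconclusive = the two replicate wells gave conflicting results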
# KCC2 ouabain: modulates human KCC2 on retest with ouabain; shares compounds with Cl transport mod; HEK293-KCC2, thallium flux FluoZin2 fluorescence; bidirectional: low = inhibitor, high = activator; 3,700 compounds, 48% hits; raw Tl+ flux slope (below DMSO = inhibition, above = activation) at 10 µM; AID 1717;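 active = thallium flux slope beyond 3 SD from same-plate DMSO control mean in most replicates, usually higher, sometimes lower; inconclusive = repeat tests gave conflicting results; inactive = no significant difference from controls in most replicates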;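 also: slope of initial-normalized fluorescence between seconds 10 and 20 after thallium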
# HEK counter2: counter-screen for KCC2 modulators: effect in parental HEK293 cells; thallium flux FluoZin-2 fluorescence slope; AID 1718; shares compounds with Cl transport mod; thallium flux slope at 10 µM; 3,700 compounds, 33% hits;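 active = thallium flux slope above the same plate's solvent-control mean plus 3 SD in both duplicate wells; inconclusive = duplicate wells that disagreed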;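 also: run without ouabain in cells lacking the KCC2 cotransporter; slope of fluorescence scaled to its starting value between 10 and 20 s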
# An asterisk follows results filed as active; u = inconclusive; x = not tested or not shown. Sampled rows, rich in hits. Any-hit rate of the full collection: about 3.7%.
SMILES,Calpain2 inh,MDM2 E3 inh,PKD1 inh,ROMK primary,Arbovirus inh,Cl transport mod,KCC2 sec1,KCC2 bumet counter,KCC2 secondary2,HEK counter1,KCC2 ouabain,HEK counter2
CCCCCC(C)NC(=S)NC(=O)c1cc(S(=O)(=O)N2CCOCC2)ccc1C (stereo unspecified),13,-5,-4,-2,-13,0.0052,x,x,x,x,x,x
CCOC(=O)c1ccc(CN(Cc2ccc(C)cc2)S(=O)(=O)c2cccc([N+](=O)[O-])c2)cc1,-8,-9,-9,0.32,3,-0.038,x,x,x,x,x,x
S=c1nc(SCc2ccccc2)[nH]c2ccccc12,-15,-32,-6,x,5,120*,0.019*,0.098*,0.1*,0.11*,0.095*,0.1*
O=C(CSc1nnc(-c2ccccn2)n1Cc1ccco1)c1ccc(Cl)cc1,-110,-12,5,-0.23,11,x,0.0069,u,0.028,0.006*,0.016,0.01
CN(C)c1cccc2c1c(NC(=O)c1ccc(Cl)cc1)nn2C,-3,-6,x,x,x,-1.3,x,x,x,x,x,x
CC1CCCC(NC(=O)CCn2c(=S)oc3ccccc32)C1C (stereo unspecified),-26,-12,x,-0.075,x,-0.84,0.0085,0.0068,0.032,0.0074,0.022,u
COC(=O)c1cc(OC)c(OC)cc1NC(=O)c1cc(OC)cc(OC)c1,-163,-9,-5,-0.047,4,5.3*,0.0092,0.0052,0.031,0.0068,0.021,0.0094
C/C=C(\CS(=O)(=O)c1ccccc1)S(=O)(=O)c1ccccc1,2,-6,-11,x,12,-0.018,x,x,x,x,x,x
COc1ccc(Nc2cc(C)c3ccc(O)cc3n2)cc1,4,-14,x,-0.69,x,-2.8,0.0079,0.0055,0.033,u,0.023,0.01
CCOc1ccc(NC(=O)CN2C(=O)CSC(C)C2=O)cc1 (stereo unspecified),-10,-3,-1,0.39,13,0.13,x,x,x,x,x,x
Cn1cnc(NCc2ccccc2)c1[N+](=O)[O-],-2,-22,x,x,x,-0.5,x,x,x,x,x,x
O=C(CSc1ncnc2c1oc1ccccc12)N1CCCc2ccccc21,34,-10,-10,-2,8,x,0.0065,0.0053,0.029,0.0056,0.016*,0.0098
O=C(NC(=S)NN1CCCCC1c1cccnc1)c1ccc(Cl)cc1Cl (stereo unspecified),5,-12,x,x,x,9.1*,0.012*,0.021*,0.035,0.012*,u,u
Cc1ccc(C(=O)CSc2ncnc3sc4c(c23)CCC(C)C4)cc1 (stereo unspecified),-21,4,-5,x,-2,4.2*,u,0.037*,0.037,u,u,0.012
O=c1cc(-c2ccccc2)nc2c(-c3ccccc3)c(C(F)(F)F)[nH]n12,-7,-8,x,x,x,3.8*,0.0099,0.014*,0.033,0.011*,0.022,0.0091
O=C(NC1CCc2ccccc21)c1cc(COc2c(F)cccc2F)on1 (stereo unspecified),22,3,x,-0.081,x,-3,x,x,x,x,x,x
Nc1nonc1C(=O)NCCN=Cc1ccccc1O,24,-9,-10,x,x,-4.6*,u,u,0.032,0.0081,0.02,0.011
Cc1nn(-c2ccccc2)c(C)c1/C=N/n1c(-c2ccccc2Br)n[nH]c1=S,4,-3,x,x,x,10*,0.0064,0.042*,0.031,0.011*,u,u
OC(CNC1CCCC1)COCCOc1ccc(Br)cc1 (stereo unspecified),-13,x,x,x,x,-0.1,x,x,x,x,x,x
O=c1[nH]c(C2CCN(S(=O)(=O)c3ccccc3)CC2)nc2c1nnn2Cc1ccccc1,-92,0,0,x,11,x,x,x,x,x,x,x
O=C(CCc1ccccc1)NN1C(=O)C2C3C=CC(C3)C2C1=O (stereo unspecified),6,-3,3,0.041,4,1.2,x,x,x,x,x,x
Fc1ccc(/C=N/NC(=S)Nc2cccnc2)cc1,29,-2,-4,0.079,7,1.6,x,x,x,x,x,x
CC(C)(C)C1=CC(=Nc2ccccc2N)C=C(C(C)(C)C)C1=O,-7,-13,-3,0.043,4,0.39,x,x,x,x,x,x
CCC1CCCCN1S(=O)(=O)c1ccc(C(=O)Nc2nnc(-c3cccs3)o2)cc1 (stereo unspecified),-68,3,-19,x,-6,15*,0.014*,0.054*,0.029,0.024*,0.045*,0.012*
N#CCSc1nnc(COc2cccc3ccccc23)n1-c1cccc(Cl)c1,-34,-14,-4,-0.54,5,7.6*,0.0072,u,0.03,0.0081,0.02,0.011
SMILES,Calpain2 inh,MDM2 E3 inh,PKD1 inh,ROMK primary,Arbovirus inh,Cl transport mod,KCC2 sec1,KCC2 bumet counter,KCC2 secondary2,HEK counter1,KCC2 ouabain,HEK counter2
S=c1[nH]nc(CCSCc2ccccc2)n1-c1ccccc1,2,0,4,x,5,-1.4,x,x,x,x,x,x
O=C(O)c1cccnc1SC1CC(=O)N(c2ccccc2)C1=O (stereo unspecified),-8,-14,x,1.1,x,0.9,x,x,x,x,x,x
O=C(C/C=N\OCc1ccc([N+](=O)[O-])cc1)Nc1ccc(Br)cc1,18,-14,2,-1.7,-1,0.067,x,x,x,x,x,x
CC(C)c1cccc(O)c(=O)c1,15,3,2,0.0034,7,9.1*,0.0083,0.016*,0.032,0.013*,0.026*,u
CN(C)/C=C/c1oc2ccc(O)cc2c1[N+](=O)[O-],15,-7,-3,0.43,20,1.1,x,x,x,x,x,x
CCC(=O)NNC(=O)c1cc(COc2cc(Cl)cc(Cl)c2)on1,28,-16,x,0.6,x,8.6*,0.0068,0.018*,0.031,0.017*,u,0.014*
Cn1nnc(NC(=S)NC(=O)c2ccc(-c3ccc(Br)cc3)o2)n1,-14,-9,-6,0.19,3,5.2*,0.014*,0.018*,0.032,0.017*,u,0.012
Cn1c(-c2ccc(N)cc2)nc2ccccc21,-104,-4,-6,x,-2,0.42,x,x,x,x,x,x

# Compound activity (PubChem)
